Screening data: PubChem, several laboratories
ABCB1 block: blocks JC-1 efflux by human ABCB1 transporter | P08183 | CCRF-Adr cells, flow cytometry | inhibition, % at 6.6 µM | 190,000 compounds, 0.067% hits | AID 1326; in the data active means inhibition above about 40%;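 further: 0% = vehicle and 100% = reference inhibitor; higher value means more JC-1 retained so stronger ABCB1 efflux block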
ROMK mod: modulators of human ROMK potassium channel; 130,000 compounds, 2% hits; B-score at 10 µM; Tet-inducible ROMK, thallium flux fluorescence; actives lie on both sides; P48048;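 active means signal ratio slope over the read window, or its plate-corrected B-score, at least 3 SD from the plate mean, either direction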;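 further: B-score of the F/F0 ratio slope over 7 to 12 s after thallium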
Autophagy HCS: alters autophagy in cells; MEF GFP-LC3 puncta imaging; test concentration mostly 10 µM; 190,000 compounds, 0.98% hits; AID 463193; calls only at 10 µM (by protocol);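 active means percentage of spot-positive cells more than 3 SD above its plate mean, without a fluorescence outlier flag or 80% toxicity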;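 further: spot-positive cell cutoff set from DMSO-treated cells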
ABCG2 inh: inhibitors of human ABCG2 transporter, ABCB1 counter-screen. Q9UNQ0. IgMXP3 cells, JC-1 efflux, flow cytometry. inhibition, % at 6.6 µM. 190,000 compounds, 0.1% hits;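 active means inhibition above 80%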;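 further: 0% = DMSO and 100% = nicardipine control wells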
Target sequence (Q9UNQ0 whole entry, looked up): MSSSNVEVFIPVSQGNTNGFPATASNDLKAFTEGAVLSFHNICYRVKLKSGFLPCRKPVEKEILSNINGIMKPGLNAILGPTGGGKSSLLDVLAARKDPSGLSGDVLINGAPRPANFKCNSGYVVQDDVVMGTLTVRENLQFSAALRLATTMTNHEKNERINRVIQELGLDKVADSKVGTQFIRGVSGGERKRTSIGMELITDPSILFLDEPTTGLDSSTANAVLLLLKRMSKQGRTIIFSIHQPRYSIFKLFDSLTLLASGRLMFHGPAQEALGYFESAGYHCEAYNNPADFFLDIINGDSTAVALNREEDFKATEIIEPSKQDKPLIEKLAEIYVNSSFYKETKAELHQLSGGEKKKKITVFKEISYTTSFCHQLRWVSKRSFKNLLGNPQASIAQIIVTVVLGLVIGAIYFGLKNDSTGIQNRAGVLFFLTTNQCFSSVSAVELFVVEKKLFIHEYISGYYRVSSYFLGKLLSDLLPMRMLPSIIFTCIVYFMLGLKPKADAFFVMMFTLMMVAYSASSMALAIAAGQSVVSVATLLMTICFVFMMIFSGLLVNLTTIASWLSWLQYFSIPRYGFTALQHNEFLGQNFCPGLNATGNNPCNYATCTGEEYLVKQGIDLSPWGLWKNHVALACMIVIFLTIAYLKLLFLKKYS
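Test system: IgMXP3 cells (ABCG2) mixed with DDAO far-red-labelled CCRF-Adr cells (ABCB1). Reagent: JC-1 transporter substrate. Compound dosing: single test compound dose, 6.6 µM final. Times: 10 min compound exposure, 25 °C. Detection: flow cytometry of retained JC-1 fluorescence. Read-out basis: efflux inhibition in percent versus controls. Controls: nicardipine and DMSO wells.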
Insulin prom up: MIN6 insulin promoter up-regulation; MIN6 insulin promoter-GFP reporter, high-content imaging; hits give high values; z-score at 5 µM; 190,000 compounds, 0.3% hits; AID 1625;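 active means z-score above 3 at 5 µM with at least 500 cells counted in the well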
SDO1 yeast rescue: restores growth of sdo1-depleted yeast; S. cerevisiae sdo1-depleted JHY4D growth rescue, OD600 30 h; hits give high values; pdr5 snq2 efflux-pump mutant strain; z-score at 10 µM; 140,000 compounds, 0.21% hits; AID 817;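 active means z-score above 3 at both the 24 hr and the 30 hr optical density reads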;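 further: z-score against mean and SD of all compound wells on the same plate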
Active calls of the source: *; i = inactive; nt = no result shown; + = active, no number. This is a sample that favours compounds with a hit; in the whole collection about 2.3% have one here.

SMILES | ABCB1 block | ROMK mod | Autophagy HCS | ABCG2 inh | Insulin prom up | SDO1 yeast rescue
COc1ccc(Cn2nnnc2C(c2ccc3ncccc3c2)N2CCN(C3CCCCC3)CC2)cc1 (stereo not drawn) | 1 | -2.2 | i | 1 | -0.12 | nt
Cc1sc(NC(=O)CN(Cc2ccc(F)cc2)C(=O)C(C)(C)C)c(C(N)=O)c1C | 2 | nt | i | 23 | 0.04 | 0.66
CC(C)(C)N1CCC1CN (stereo not drawn) | nt | -0.6 | nt | nt | nt | nt
O=S(=O)(c1cccc2nonc12)N1CCCCCC1 | 1 | -0.37 | i | 9 | -0.17 | nt
S=C1NC2CCCCC2N1 (stereo not drawn) | 1 | 0.2 | i | 8 | -0.31 | nt
COc1ccc(-c2csc(NC(=O)COC(=O)C3=COCCO3)n2)cc1 | 0 | -0.54 | i | 1 | 0.25 | nt
CN1/C(=C/C=C(C#N)C#N)C(C)(C)c2ccccc21 | 0 | nt | i | 0 | -0.1 | nt
COc1cc2c(cc1NC(=O)/C=C/c1ccccc1)oc1ccccc12 | -2 | nt | + | 32 | -0.55 | -0.91
O=C(CSc1nc2ccc(Cl)cc2o1)NCc1ccc2c(c1)OCO2 | -1 | nt | i | 14 | 4* | -1.3
Cc1cccc(CN2CCN(C(=O)CCl)CC2)c1 | 0 | nt | i | 2 | 0.58 | 0.93
Cc1ccc(NC(=O)/C(C#N)=C/c2ccc(C)s2)c(C)c1 | 1 | nt | + | 2 | 2.4 | 0.75
Cc1cc(C(=O)Nc2c(F)c(F)c(F)c(F)c2F)n(-c2ccccc2)n1 | 1 | -0.67 | i | 5 | -0.3 | nt
O=C(O)Cn1nc(C(F)(F)F)c2c1CCCC2 | 0 | 0.29 | i | 1 | 1.8 | nt
CCOC(=O)C1(Cc2ccccc2)CCN(Cc2ccon2)CC1 | 0 | nt | + | -1 | 1.2 | nt
CC1CCCC(NCC(O)COC(c2ccc(F)cc2)c2ccc(F)cc2)C1C (stereo not drawn) | 0 | 0.024 | + | 0 | -1.9 | nt
O=C(CSc1ncn[nH]1)NCc1ccccc1 | 1 | nt | i | 6 | 5.4* | 0.21
O=[N+]([O-])c1ccc(Oc2cccc(F)c2)c2ccncc12 | 3 | 0.014 | + | 48 | -0.22 | -2.4
Cc1nnc(SCc2cccc3ccccc23)s1 | nt | nt | nt | nt | -0.03 | nt
COc1cc(S(=O)(=O)NCC2CCCO2)ccc1Br (stereo not drawn) | 1 | 1.1 | i | 2 | -0.08 | 0.49
CCOC(=O)C1(Cc2ccccc2)CCN(Cc2cccc3c2OCO3)CC1 | 1 | nt | + | 2 | -0.38 | nt
Cc1ccc(NC(=O)CCn2cccc2)cc1Cl | 1 | -0.78 | i | 49 | 3.2* | -0.49
CC(=O)c1sc(-c2ccccc2)cc1NS(=O)(=O)c1ccc(C)cc1 | nt | 2.7* | nt | nt | 0.19 | nt
CCOc1ccc(C2OC34CCCCC3C(C#N)(C#N)C2(C#N)C(=N)O4)cc1OC (stereo not drawn) | 0 | -0.84 | i | -1 | 0.91 | 5.7*
CCOC(=O)CNC(=O)CSc1nccn1Cc1ccco1 | -1 | nt | i | 1 | 0.18 | nt
CN1CCN(c2ccccc2NC(=O)COc2ccccc2)CC1 | 2 | -0.52 | i | 2 | -0.08 | -0.19
SMILES | ABCB1 block | ROMK mod | Autophagy HCS | ABCG2 inh | Insulin prom up | SDO1 yeast rescue
Cc1ccccc1-c1nc(CN(C)C(C)c2ccon2)c(C)o1 (stereo not drawn) | 0 | 0.84 | i | 1 | 0.75 | nt
C[C@H]1C=C(C(=O)NC2CC2)O[C@@H](OCc2ccc(CO)cc2)C1 | nt | nt | nt | nt | 0.06 | nt
O=C(CSc1nc2ccccc2o1)NCc1ccc2c(c1)OCO2 | -2 | nt | nt | -2 | 0.63 | -1.6
COc1ccc(/C=C/c2nc3sc4c(c3c(=O)o2)CCC4)cc1 | nt | nt | i | nt | nt | nt
COc1ccc(C[C@H]2CN3C(=NC[C@@H]3Cc3ccccc3)N2CCNC(=O)c2ccc(C)c(Br)c2)cc1 | 1 | nt | + | 4 | -0.19 | nt
N#Cc1c(C(F)(F)F)cc(-c2ccccc2)nc1SCc1nc(N)nc(N2CCOCC2)n1 | 3 | nt | + | 4 | nt | -1.1
Nc1ccccc1C(=O)NNc1c2ccccc2nc2ccccc12 | nt | 0.21 | nt | nt | 0.42 | nt
